This is a sample that favours compounds with a hit; in the whole collection about 1% have one here.
Thrombin inh: blocks human thrombin protease activity; inhibition, % at 5 µM; alpha-thrombin, Boc-VPR-AMC fluorogenic substrate cleavage; P00734; hit rate 0.26% among 220,000; AID 1046;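 active = inhibition at or above 40%; inactive = inhibition below 40%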
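Assay system: human alpha-thrombin enzyme. Reagent: Boc-VPR-AMC substrate, 15 µM final. Compound dosing: one concentration per compound, 5 µM, with 0.2% DMSO. Incubation: room-temperature reaction. Technique: AMC fluorescence, 355/460 nm. Measure: % inhibition relative to enzyme controls and enzyme-free blanks.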
KLK5 inh: blocks human kallikrein 5 protease activity | Q9Y337 | recombinant hK5, fluorogenic AMC substrate cleavage | inhibition, % at 5 µM | hit rate 0.59% among 210,000 | AID 873;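 active = inhibition of 40% or more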
Target sequence (Q9Y337 67-293 limits assumed): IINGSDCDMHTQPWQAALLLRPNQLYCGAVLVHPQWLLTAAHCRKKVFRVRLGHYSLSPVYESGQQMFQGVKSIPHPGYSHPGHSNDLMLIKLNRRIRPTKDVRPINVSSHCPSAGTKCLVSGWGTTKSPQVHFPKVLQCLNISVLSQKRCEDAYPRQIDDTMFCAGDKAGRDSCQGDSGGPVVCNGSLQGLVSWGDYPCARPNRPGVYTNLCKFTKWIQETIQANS
FXIa inh: factor XIa (human) inhibition; hit rate 0.14% among 220,000; inhibition, % at 5 µM; purified FXIa, Boc-Glu-Ala-Arg-AMC fluorogenic substrate;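 active = inhibition of at least 40%; inactive = inhibition below 40%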;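 note: fluorescence of freed AMC excited at 355 nm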
FXIIa inh: inhibitors of human coagulation factor XIIa; P00748; purified FXIIa, Boc-QGR-AMC fluorogenic substrate, 2 h; inhibition, % at 5 µM; hit rate 0.3% among 220,000; AID 800; in the data active = inhibition above about 40%
Large screens that a line does not name were inactive.

Nc1nc(CN2CCOCC2)cs1	none
CCCS(=O)(=O)N1CCN(Cc2ccc3c(c2)c2ccccc2n3CC)CC1	none
CC1=C(C(=O)OCC2CCCO2)C(c2ccc(C)o2)C2=C(CC(c3ccc(F)cc3)CC2=O)N1 (stereo not given)	FXIIa inh 51.4
O=C1c2[nH]nc(-c3ccccc3O)c2C(c2ccccc2F)N1Cc1ccco1 (stereo not given)	KLK5 inh 40.8
CC(=O)c1c(C)[nH]c(C(=O)CSc2nnc(C)s2)c1C	KLK5 inh 52
COc1ccccc1C(=O)Nc1ccc(-c2nnn(CC(=O)NCc3ccco3)n2)cc1	none
O=C(Nc1ccccc1)OC1CCC2CC1CCC2OC(=O)Nc1ccccc1 (stereo not given)	none
Cc1ccccc1Cn1cnc2c(NS(C)(=O)=O)c(C)c(C)cc21	FXIIa inh 40.9
Cc1ccc(Nc2cc(=O)[nH]c(=O)[nH]2)c(C)c1	none
CC(C)c1ccc(NC(=O)c2ccc(Br)o2)cc1	FXIIa inh 49.9
COc1ccccc1Oc1c(C)oc2c(CN(C)C)c(O)ccc2c1=O	none
COc1ccc(S(=O)(=O)N(CCCN2CCCC2=O)Cc2cc3c(C)cc(C)cc3[nH]c2=O)cc1	KLK5 inh 133.4
CCOC(=O)C1CCCN(c2c(NCCCN(C)c3ccccc3)c(=O)c2=O)C1 (stereo not given)	KLK5 inh 41.6
CCc1ccc[n+](-c2[nH]c(=O)sc2/C=N/N=C(\N)[O-])c1	FXIa inh 42.3
CSc1nc(-c2ccccc2)nc(N2CCOCC2)c1C(C)=O	Thrombin inh 49.6
CCCOc1ccc(/C=N/NC(=O)C2CCCN2S(=O)(=O)c2ccc(Cl)cc2)cc1 (stereo not given)	KLK5 inh 49.4
O=C(CCc1ccccc1)Nc1nc2c(F)cc(F)cc2s1	none
COc1ccc(Nc2nnc(SC(C(=O)Nc3cc(C)ccc3C)c3ccccc3)s2)cc1 (stereo not given)	FXIIa inh 75
O=C1c2[nH]nc(-c3ccccc3O)c2C(c2ccccc2)N1Cc1ccco1 (stereo not given)	none
N=C1/C(=C\c2ccc(OC(=O)c3ccco3)cc2)C(=O)N=C2SC=NN12	KLK5 inh 57.8
Cc1ccccc1SCCNC(=O)c1ccccc1Br	none
COc1ccc(N2C(=O)[C@@H]3[C@H](C2=O)[C@H]2c4ccccc4C=CN2[C@@H]3C(=O)Nc2ccccc2)cc1	Thrombin inh 61, FXIIa inh 45
C/C(=N\OC(=O)C1CC1)C1CC1c1ccc(F)cc1 (stereo not given)	KLK5 inh 52.3
COc1ccc(OC)c(CN2CCN(C(=O)c3cccc4ccccc34)CC2)c1	KLK5 inh 44
CC12CCC(c3c(C(=O)O)nn(-c4ccccc4)c31)C2(C)C (stereo not given)	none
CC12CCC(c3c(C(=O)Nc4nccs4)nn(-c4ccccc4)c31)C2(C)C (stereo not given)	KLK5 inh 52
Cc1ccc(C(=O)C2=C(O)C(=O)N(c3ncccn3)C2c2ccc(F)cc2)o1 (stereo not given)	none
COc1cc(/C=N/NC(=O)c2cccc([N+](=O)[O-])c2)ccc1OCc1ccccc1	none
Cc1ccccc1-n1ncc2c(SCC(=O)N3c4ccccc4CC3C)ncnc21 (stereo not given)	Thrombin inh 41
CCc1cc2c(=O)n(Cc3ccccc3)c(SC3CCOC3=O)nc2s1 (stereo not given)	none (no result: KLK5 inh)
COc1cccc(CNC(=O)CCC2CCCN(C(=O)C3=CC(=O)CC(C)(C)O3)C2)c1 (stereo not given)	none
Cc1ccccc1NC(=O)c1cccc(N2C(=O)C3C4CCC(C4)C3C2=O)c1 (stereo not given)	KLK5 inh 43
COc1ccc(S(=O)(=O)NCc2c(-c3ccccc3)noc2C)c(OC)c1	FXIa inh 59
OCCCCCN=c1cc(-c2ccccc2)oc2ccc(Cl)cc12	Thrombin inh 60, KLK5 inh 69
C/C(=N\OC(=O)NC(C)C)c1sc(-c2ccc(Cl)cc2)nc1C	KLK5 inh 58.4
COc1cc(OC)cc(-c2nc3ccccc3c(=O)o2)c1	none
Cc1c(NC(=O)c2ccc(Br)o2)cccc1C(=O)O	FXIIa inh 45.3
COc1ccc(-c2csc(N3C(=O)C4C5c6ccccc6C(c6ccccc65)C4C3=O)n2)cc1 (stereo not given)	KLK5 inh 62
CCCCOC(=O)n1ccc(C(=O)Nc2ccccc2OC)n1	Thrombin inh 44.7
CC(C)(C)C(=O)CSc1ncnc2c1cnn2-c1ccccc1	FXIa inh 43
COC(=O)c1c(C)[nH]c(C(C)=O)c1C	none
COc1ccc([N+](=O)[O-])cc1N(CC(=O)N1CCCC1)S(C)(=O)=O	none
CCc1ccc[n+](-c2[nH]c(=O)sc2/C=N/NC([S-])=Nc2ccccc2)c1	none
COC(=O)c1ccc2nc(NC(=O)CN3C(=O)CCC3=O)sc2c1	KLK5 inh 49.9
